# Most compounds without a hit are left out; they make up all but 2.6% or so of the library.
# SENP6 inh = blocks the human protease SENP6; Q9GZR1; Recombinant SENP6 catalytic domain, aminoluciferin luminescence; inhibition, % at 10 µM; actives 1.8% (n = 330,000); AID 2599;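 active means inhibition above about 50% at the single tested dose, limit read from the data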;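 further: plate controls were DMSO wells with enzyme for no effect and DMSO wells lacking enzyme for full effect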
# SENP8 block-1 = blocks human SENP8 cleavage of Nedd8 substrate; Q96LD8; recombinant SENP8, Nedd8 substrate fluorescence; inhibition, % at 20 µM; actives 0.64% (n = 360,000); in the data active means inhibition mostly above about 40%, no sharp cut-off; inactive means mostly below about 27%
# Target sequence (Q96LD8 whole entry, looked up): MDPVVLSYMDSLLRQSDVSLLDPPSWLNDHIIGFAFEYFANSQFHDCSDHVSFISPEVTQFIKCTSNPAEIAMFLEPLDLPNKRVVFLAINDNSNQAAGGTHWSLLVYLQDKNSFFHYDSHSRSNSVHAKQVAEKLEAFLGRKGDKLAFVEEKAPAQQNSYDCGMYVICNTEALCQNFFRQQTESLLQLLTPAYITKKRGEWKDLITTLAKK
# SENP1 inh = SENP1 (human) catalytic domain inhibition | Q9P0U3 | recombinant SENP1 catalytic domain, CyPet-SUMO1-YPet FRET cleavage | actives 0.21% (n = 360,000) | inhibition, % at 10 µM;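 active means inhibition at least 30% at 10 µM, raw YFP signal under a set limit, fluorescence ratio 0.5 to 1.5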;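 further: 0% = enzyme with DMSO and 100% = no enzyme wells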
# Target sequence (Q9P0U3 419-644 limits assumed): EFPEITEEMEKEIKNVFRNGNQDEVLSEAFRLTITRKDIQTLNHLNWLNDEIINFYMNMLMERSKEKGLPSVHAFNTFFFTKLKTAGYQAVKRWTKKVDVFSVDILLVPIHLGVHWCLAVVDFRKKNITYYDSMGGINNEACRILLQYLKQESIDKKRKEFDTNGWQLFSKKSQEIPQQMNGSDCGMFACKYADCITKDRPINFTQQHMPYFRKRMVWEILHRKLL
#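 Assay system: hSENP1 catalytic domain, recombinant. Amount: SENP1 enzyme, 20 pM final. Schedule: 50 min reaction, RT, dark. Technique: FRET, CFP and YFP emission. Control set: no-enzyme wells low, DMSO-plus-enzyme wells high control.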
# SENP7 inh = SENP7 protease inhibition | Q9BQF6 | recombinant SENP7, Z-RLRGG-aminoluciferin luminescence, 40 min | inhibition, % at 5 µM | actives 1.5% (n = 330,000) | AID 434973;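 active means inhibition above about 50% at the single test dose, limit read from the data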;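 further: plate controls were DMSO with enzyme for no effect and no enzyme buffer wells for full effect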
# UCH37 DUB inh = blocks the human deubiquitinase UCH37 | Q9Y5K5 | purified proteasome/UCH37, Ub-AMC cleavage fluorescence | inhibition, % (no concentration beside the values) | actives 0.33% (n = 330,000);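 active means mean inhibition over replicate wells above about 20%, limit read from the data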;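 further: 0% = compound-free wells with enzyme and 100% = wells lacking proteasome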
#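 Material: human UCH37 enzyme supplied as purified proteasome complex / Amount: 0.15 nM proteasome as dispensed / Buffer or medium: pH 7.4 Tris-HCl (50 mM) with ovalbumin, ATP-MgCl2, DTT / Times: preincubation 30 min, reaction 25 min, room temperature / Technique: AMC fluorescence from Ub-AMC cleavage, excitation 355 nm, emission 460 nm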
# SENP8 block-2 = blocks the human protease SENP8 | purified SENP8, Z-RLRGG-aminoluciferin cleavage, luminescence | inhibition, % at 10 µM | actives 1.2% (n = 330,000) | AID 2540; in the data active means inhibition above about 50%
# SENP8 conf = confirmation of human SENP8 protease inhibitors | shares compounds with SENP7 inh | AID 488912 | Recombinant SENP8, Z-RLRGG-aminoluciferin luminescence, 60 min | actives 40% (n = 6,200) | inhibition, % at 12.5 µM;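 active means mean inhibition across replicates above about 50%, limit read from the data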
# SENP6 conf = human SENP6 inhibition, confirmed | actives 58% (n = 6,200) | shares compounds with SENP7 inh | AID 488915 | inhibition, % at 12.5 µM | recombinant SENP6, Z-RLRGG-aminoluciferin luminescence
# SENP7 confirm = human SENP7 inhibition, confirmed; actives 69% (n = 6,200); shares compounds with SENP7 inh; AID 488917; recombinant SENP7, Z-RLRGG-aminoluciferin luminescence, 40 min; inhibition, % at 12.5 µM
# Casp3 select = inhibits human caspase-3 in SENP selectivity test; shares compounds with SENP7 inh; purified caspase-3, Z-DEVD-aminoluciferin luminescence, 60 min; inhibition, % at 12.5 µM; actives 60% (n = 6,200); AID 488918;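 active means mean inhibition above about 50%, limit read from the data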;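 further: plate controls were enzyme with DMSO for no effect and wells without caspase-3 for full effect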
# Target sequence (P42574 28-227 limits assumed): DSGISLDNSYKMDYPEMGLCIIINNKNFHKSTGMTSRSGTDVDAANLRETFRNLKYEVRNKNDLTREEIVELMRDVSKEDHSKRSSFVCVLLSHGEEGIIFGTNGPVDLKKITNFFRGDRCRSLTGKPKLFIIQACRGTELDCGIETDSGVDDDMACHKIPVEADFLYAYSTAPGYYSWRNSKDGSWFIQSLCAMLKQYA
# Luc interf = counter-screen for SENP inhibitors: luminescence interference. shares compounds with SENP7 inh. AID 488919. Pre-incubated SENP8/Z-RLRGG-aminoluciferin, luciferase luminescence interference. inhibition, % at 12.5 µM. actives 39% (n = 6,200);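 active means mean inhibition above about 50% when retested at one dose, limit read from the data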;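 further: plate controls were DMSO wells with completed reaction for no effect and substrate without enzyme for full effect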
# Numbers without * were called inactive; i = inactive; / = no result shown.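 How the source made its calls, unless noted: active means mean inhibition above about 50% in the one-dose retest (limit read from the data); inactive means the rest.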
SMILES,SENP6 inh,SENP8 block-1,SENP1 inh,SENP7 inh,UCH37 DUB inh,SENP8 block-2,SENP8 conf,SENP6 conf,SENP7 confirm,Casp3 select,Luc interf
O=C(/C=C/c1ccc(O)c(O)c1)NC(=O)c1ccccc1O,73.8*,-7.3,2.5,59.4*,11.9,68.9*,-0.3,63.7*,90.3*,38.0,74.1*
O=c1c2ccccc2nc(COc2ccccc2)n1N=Cc1ccc(O)c(O)c1,/,/,/,/,5.8,/,/,/,/,/,/
CCOC(C)=Nn1c2nc3ccccc3nc2c2c(=O)n(C3CCCC3)c(C)nc21,/,/,/,/,2.5,/,/,/,/,/,/
COc1cc(C(=O)NN=C(C)c2ccc3c(c2)OCO3)cc(OC)c1OC,/,/,/,/,8.2,/,/,/,/,/,/
CCOc1ccc(-c2nnc(-c3cccs3)o2)cc1,48.2,-284.3,3.9,85.4*,-61.2,73.2*,38.0,61.9*,60.4*,72.4*,22.2
CC(=O)Nc1ccc(C=NNC(=O)c2cccs2)cc1,/,/,/,/,-46.7,/,/,/,/,/,/
O=C(Nc1cccc(-c2cnc3ccccc3n2)c1)c1ccco1,-16.8,-86.9,-0.9,6.7,-0.7,3.0,/,/,/,/,/
CCCCC(=O)NN=C(C)/C=C/c1ccccc1F,/,/,/,/,1.4,/,/,/,/,/,/
CCOC(=O)C1=C(C)c2ccccc2N(C(=O)OC)C1(C)C(=O)OCC (stereo not drawn),/,-13.3,-0.2,8.8,-0.1,/,/,/,/,/,/
Cc1ccc(NC(=O)c2cc3ccccc3cc2O)cc1,45.3,-49.8,-23.4,49.6,-4.4,14.5,/,/,/,/,/
CCOc1ccc(C=NNC(=O)CCC(=O)Nc2ccc(F)cc2)cc1,/,/,/,/,1.8,/,/,/,/,/,/
CC(=NNC(=O)C1(C)NC(C)(C)Cc2ccccc21)c1ccccc1 (stereo not drawn),/,/,/,/,3.9,/,/,/,/,/,/
Cc1cc(C=Nn2cnnc2)c(C)n1-c1ccc2ncccc2c1,/,/,/,/,-0.4,/,/,/,/,/,/
O=C(CSc1ncnc2ccccc12)c1cccs1,-65.6,2.2,-176.3,55.9*,7.2,8.4,30.1,51.8*,87.4*,26.9,7.2
COc1ccc(C2=NCCn3nc4cc([N+](=O)[O-])ccc4c32)cc1,1.9,-39.1,6.7,3.2,2.0,-8.6,/,/,/,/,/
Cc1oc(-c2ccccc2)nc1C(=O)OCC(=O)NC(=O)NCC(C)C,-23.4,-3.3,-6.8,64.5*,3.1,25.5,3.8,5.9,17.2,28.1,12.5
CCN(CC)C(=NS(=O)(=O)c1ccc(F)cc1)c1ccccc1,/,/,/,/,0.0,/,/,/,/,/,/
Cc1ccc(CN2CCN(CC(=O)N/N=C/c3ccccc3F)CC2)cc1,55.2*,16.1,2.8,4.9,/,29.8,10.9,22.7,49.9,7.4,2.2
O=c1[nH]c(-c2ccncc2)nc2ccccc12,-5.8,-0.4,-1.9,4.6,1.6,-2.2,/,/,/,/,/
Cc1occc1C(=O)Nc1cc(C(C)(C)C)on1,96.0*,20.6,-2.2,96.7*,0.9,93.5*,93.2*,95.0*,101.5*,96.6*,94.9*
CCn1c(SCC(=O)NN=Cc2ccccc2OCC(=O)O)nnc1-c1ccc(C(C)(C)C)cc1,/,/,/,/,0.9,/,/,/,/,/,/
Cc1c(NC(=O)c2ccc(NC(=O)C3CC3)cc2)cccc1C(=O)O,53.4*,8.2,0.9,56.8*,1.3,27.0,47.9,43.5,76.9*,14.6,34.8
CC(=O)c1c(O)c(C)c(O)c2c1OC1=CC(=O)/C(=C(/C)N)C(=O)C12C (stereo not drawn),/,6.8,1.9,/,/,/,/,/,/,/,/
Cc1c(C(=O)NN=CC(C)C)[nH]c2c([N+](=O)[O-])cccc12,/,/,/,/,3.8,/,/,/,/,/,/
COc1cc(C=NNC(=O)c2cccnc2)ccc1OS(=O)(=O)c1ccc(C)cc1,/,/,/,/,5.4,/,/,/,/,/,/
SMILES,SENP6 inh,SENP8 block-1,SENP1 inh,SENP7 inh,UCH37 DUB inh,SENP8 block-2,SENP8 conf,SENP6 conf,SENP7 confirm,Casp3 select,Luc interf
Cc1nn2cc(-c3ccccc3)nc2[nH]c1=O,72.5*,-496.9,7.5,24.0,-88.9,38.3,65.8*,61.2*,88.6*,88.9*,28.7
Cc1[nH][nH]c(=O)c1C(c1ccc(O)c(Br)c1)c1c(C)[nH][nH]c1=O,12.0,11.6,4.0,-7.8,2.9,-7.1,/,/,/,/,/
C(/C=C/c1ccccn1)=C\c1ccccc1,87.4*,-402.3,-1.6,88.1*,-1.5,80.3*,24.8,65.6*,90.5*,66.4*,52.5*
COc1cccc(-c2nc3ccccc3s2)c1,92.3*,-13.8,5.5,96.4*,0.6,95.2*,96.5*,98.5*,102.4*,95.2*,94.6*
O=C(Nc1ccccn1)c1cc2ccccc2o1,97.2*,7.6,1.0,98.1*,3.5,95.1*,52.1*,97.8*,101.4*,97.3*,96.1*
O=C(Nc1cccc(-c2ccc(N3CCCCC3)nn2)c1)c1ccc(Br)o1,88.6*,-41.8,-3.1,82.8*,-0.9,76.1*,72.8*,78.7*,93.9*,81.6*,60.1*
S=C(Nc1cccnc1)Nc1cccc2cnccc12,94.5*,-54.9,-1.1,85.5*,5.0,91.6*,20.5,48.2,28.4,4.4,-1.1
CC(=NNc1ccc(S(=O)(=O)Nc2ccc(Cl)cc2)cc1[N+](=O)[O-])c1ccc(N2CCOCC2)cc1,/,/,/,/,7.1,/,/,/,/,/,/
Cc1nc(N)sc1-c1csc(Nc2ccccn2)n1,/,-44.8,-39.5,/,0.9,/,/,/,/,/,/
Cn1c(-c2ccccc2)cc2onc(-c3ccccc3)c2c1=O,95.4*,15.0,2.0,94.9*,0.9,95.1*,34.3,37.8,55.3*,29.1,4.2
COc1cc(C=NO)ccc1OCc1ccccc1Cl,/,/,/,/,3.7,/,/,/,/,/,/
COc1ccc(-c2cc(-c3ccccc3O)[nH]n2)cc1OC,79.7*,10.5,0.2,88.3*,2.1,78.4*,92.7*,92.5*,100.7*,68.6*,92.6*
CC1CCCN(C2=C(Cl)C(=O)N(c3cccc(Cl)c3)C2=O)C1 (stereo not drawn),12.0,17.6,-35.8,-0.7,-2.4,1.6,/,/,/,/,/
Nc1c(C(=O)NCc2ccco2)c2nc3ccccc3nc2n1CCc1ccccc1F,51.1*,-300.1,-26.9,34.0,-237.4,40.2,2.4,5.7,-8.9,1.5,-2.4
O=[N+]([O-])c1cc(Cl)cc(C=Nn2cnnc2)c1O,/,/,/,/,5.8,/,/,/,/,/,/
Cc1ccc(-c2nnc(SCc3ccccc3F)o2)cc1,66.9*,3.8,2.5,57.6*,-0.3,48.9,61.1*,69.9*,87.1*,45.4,43.4
O=C(O)/C=C/C(=O)Nc1ccc2c(c1)C(=O)c1ccccc1C2=O,77.8*,17.0,14.6,52.8*,11.5,47.0,73.4*,67.4*,84.6*,24.6,79.4*
COc1ccc(-c2cc(-c3ccc(OC)c(OC)c3)n[nH]2)c(O)c1,94.2*,16.0,1.7,96.4*,2.9,93.3*,97.1*,97.6*,102.2*,86.3*,95.0*
Fc1ccc(NC(=S)Nc2cccc3ccccc23)cc1,65.3*,-495.9,-24.1,21.9,-0.4,44.1,-6.1,-5.8,-8.5,-5.2,-4.0
Cc1cc(NC(=O)c2cc(-c3cccs3)on2)no1,-5.4,3.6,1.2,6.8,-4.0,-1.3,/,/,/,/,/

# Compound activity from PubChem.
